Tests used:
Assay type in all cases: functional, cell-based
LNCaP = test: Cytotoxicity against human LNCAP cells after 72 hrs by XTT assay
Method in brief: (§1)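 Compounds in DMSO (5-100 µg/ml, final DMSO <0.2%) were added for 72 h. XTT was then added (4 h, 37°C) and formazan read at 492 nm. IC50 is the 50% viability drop versus vehicle. Three experiments, five wells each, mean ± SEM.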

[1] = Cytotoxicity against human PC3 cells after 72 hrs by XTT assay; details: PC-3, 72 h; method in brief: as §1
[2] = Cytotoxicity against rat MAT-LyLu cells after 72 hrs by XTT assay; details: MAT-Ly-Lu; method in brief: as §1

Measured: IC50

COc1ccc(OC)c(N2C3=C(C(=O)CCC3)[C@]3(O)C(=O)c4ccccc4[C@]23O)c1
> 100 µg/mL: LNCaP | [1] | [2]

COc1ccccc1N1C2=C(C(=O)CCC2)[C@]2(O)C(=O)c3ccccc3[C@]12O (racemic)
> 100 µg/mL: LNCaP | [1] | [2]

COc1cccc(N2C3=C(C(=O)CCC3)[C@]3(O)C(=O)c4ccccc4[C@]23O)c1 (racemic)
> 100 µg/mL: LNCaP | [1] | [2]

COc1ccc(N2C3=C(C(=O)CCC3)[C@]3(O)C(=O)c4ccccc4[C@]23O)cc1 (racemic)
> 100 µg/mL: LNCaP | [1] | [2]

COc1ccc(N2C3=C(C(=O)CCC3)[C@]3(O)C(=O)c4ccccc4[C@]23O)c(OC)c1 (racemic)
> 100 µg/mL: LNCaP | [1] | [2]

COc1ccc(N2C3=C(C(=O)CCC3)[C@]3(O)C(=O)c4ccccc4[C@]23O)cc1OC (racemic)
> 100 µg/mL: LNCaP | [1] | [2]

COc1cc(N2C3=C(C(=O)CCC3)[C@]3(O)C(=O)c4ccccc4[C@]23O)cc(OC)c1OC (racemic)
> 100 µg/mL: LNCaP | [1] | [2]

Cc1ccccc1N1C2=C(C(=O)CCC2)[C@]2(O)C(=O)c3ccccc3[C@]12O (racemic)
> 100 µg/mL: LNCaP | [1] | [2]

Cc1cccc(N2C3=C(C(=O)CCC3)[C@]3(O)C(=O)c4ccccc4[C@]23O)c1 (racemic)
> 100 µg/mL: LNCaP | [1] | [2]

Cc1ccc(N2C3=C(C(=O)CCC3)[C@]3(O)C(=O)c4ccccc4[C@]23O)cc1 (racemic)
> 100 µg/mL: LNCaP | [1] | [2]

Cc1ccc(N2C3=C(C(=O)CCC3)[C@]3(O)C(=O)c4ccccc4[C@]23O)c(C)c1 (racemic)
> 100 µg/mL: LNCaP | [1] | [2]

Cc1ccc(C)c(N2C3=C(C(=O)CCC3)[C@]3(O)C(=O)c4ccccc4[C@]23O)c1 (racemic)
> 100 µg/mL: LNCaP | [1] | [2]

Cc1ccc(N2C3=C(C(=O)CCC3)[C@]3(O)C(=O)c4ccccc4[C@]23O)cc1C (racemic)
> 100 µg/mL: LNCaP | [1] | [2]

Cc1cc(C)cc(N2C3=C(C(=O)CCC3)[C@]3(O)C(=O)c4ccccc4[C@]23O)c1 (racemic)
> 100 µg/mL: LNCaP | [1] | [2]

O=C1CCCC2=C1[C@]1(O)C(=O)c3ccccc3[C@]1(O)N2c1ccc(Br)cc1 (racemic)
> 100 µg/mL: LNCaP | [1] | [2]

COc1ccccc1N1C2=C(C(=O)CC(C)(C)C2)[C@]2(O)C(=O)c3ccccc3[C@]12O (racemic)
> 100 µg/mL: LNCaP | [1] | [2]

COc1cccc(N2C3=C(C(=O)CC(C)(C)C3)[C@]3(O)C(=O)c4ccccc4[C@]23O)c1 (racemic)
> 100 µg/mL: LNCaP | [1] | [2]

COc1ccc(N2C3=C(C(=O)CC(C)(C)C3)[C@]3(O)C(=O)c4ccccc4[C@]23O)cc1 (racemic)
> 100 µg/mL: LNCaP | [1] | [2]

COc1ccc(N2C3=C(C(=O)CC(C)(C)C3)[C@]3(O)C(=O)c4ccccc4[C@]23O)c(OC)c1 (racemic)
> 100 µg/mL: LNCaP | [1] | [2]

Source: ChEMBL document CHEMBL3414540, “Synthesis, crystal structure and effect of indeno[1,2-b]indole derivatives on prostate cancer in vitro. Potential effect against MMP-9” (Eur J Med Chem, 2015)
